Most compounds without a hit are left out; they make up all but 1.3% or so of the library.
JMJD2C inh – inhibitors of GASC-1 histone demethylase, primary screen, biochemical, fluorescence, DELFIA europium; GST-JMJD2C(1-420) H3K9me3 demethylation; inhibition, % at 2.35 µM; actives 0.069% (n = 330,000);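 active means more than half of a compound's replicate wells show inhibition beyond 50%, single wells judged on their own value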;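 further: signal counts dimethyl H3K9 product captured on neutravidin plate; 0% = median of DMSO wells and 100% = 0.3 times that DMSO median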
Target sequence (Q9H3R0 1-420 limits assumed): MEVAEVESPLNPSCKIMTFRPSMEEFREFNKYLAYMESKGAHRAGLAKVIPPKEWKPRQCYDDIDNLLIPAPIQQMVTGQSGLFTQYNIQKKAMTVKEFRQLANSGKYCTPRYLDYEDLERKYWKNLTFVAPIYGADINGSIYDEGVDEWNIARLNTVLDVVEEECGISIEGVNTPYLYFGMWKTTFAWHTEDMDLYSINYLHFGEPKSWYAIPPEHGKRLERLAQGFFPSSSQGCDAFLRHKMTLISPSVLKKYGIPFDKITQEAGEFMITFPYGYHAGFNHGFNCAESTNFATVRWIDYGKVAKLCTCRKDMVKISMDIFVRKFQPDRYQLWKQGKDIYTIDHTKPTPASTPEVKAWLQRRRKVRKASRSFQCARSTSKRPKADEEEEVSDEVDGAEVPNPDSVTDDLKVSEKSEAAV
proCasp7 act – procaspase-7 activators, primary screen, counter-screen for procaspase-3 activator project, biochemical, absorbance, HTS, human | Caspase-7 (Homo sapiens), P55210 | recombinant procaspase-7, Ac-DEVD-pNA absorbance 405 nm; D23A/D198A/D206A triple mutant, cannot self-cleave; scale: DMSO 0, 5 µM enzyme 100 | activation, % at 8.5 µM | actives 0.093% (n = 330,000) | AID 463210, 2010;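 active means percent activation above the screen-wide mean plus 3 SD, cut at about 25% in these data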
Target sequence (P55210 whole entry D23A/D198A/D206A): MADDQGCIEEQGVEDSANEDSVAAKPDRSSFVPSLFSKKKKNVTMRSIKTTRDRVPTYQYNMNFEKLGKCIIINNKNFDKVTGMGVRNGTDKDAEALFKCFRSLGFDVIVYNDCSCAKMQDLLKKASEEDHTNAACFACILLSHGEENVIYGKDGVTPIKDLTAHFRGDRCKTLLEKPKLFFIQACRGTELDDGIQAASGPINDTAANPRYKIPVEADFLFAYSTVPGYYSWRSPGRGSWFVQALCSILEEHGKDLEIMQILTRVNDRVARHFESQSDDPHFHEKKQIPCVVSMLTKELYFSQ
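Assay system: Uncleavable procaspase-7 mutant enzyme; Input: 2 µM procaspase-7 mutant as dispensed; Also added: DEVD-pNA substrate; Medium: Zinc-free HEPES pH 7.4 with 300 mM NaCl, 0.01% Triton X-100; Timing: 1 h compound preincubation, 2 h substrate cleavage, 25 °C; Measured by: Epi-absorbance of released pNA at 405 nm, two timepoints.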
VLA-4 inh – inhibition in human VLA-4 binding assay, primary screen, VLA-4 allosteric modulator project, MLPCN library, flow cytometry, VLA-4 expressing cells | ligand binding flow cytometry | inhibition, % (about 7 µM as worked out from the volumes in the protocol) | actives 0.2% (n = 330,000) | Integrin alpha-4 (Homo sapiens), P13612; in the data active means inhibition above about 50%
procasp3 activ – activators of human procaspase-3 D3A mutant, primary screen, biochemical, absorbance, PC-3 D3A mutant, single concentration | Caspase-3 (Homo sapiens), P42574 | recombinant procaspase-3 D3A, Ac-DEVD-pNA absorbance 405 nm | activation, % at 8.5 µM | actives 0.11% (n = 330,000) | AID 463141, 2010;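 active means activation above the mean of all tested compounds plus 3 SD, cut at about 21% in these data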;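 further: 0% = DMSO alone and 100% = DMSO wells spiked with extra 5 µM PC-3 D3A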
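material = Procaspase-3 D3A mutant | probe or stimulus = Ac-DEVD-pNA | compound = single dose, 8.5 µM nominal compound, 0.8% DMSO | timing = 1 h preincubation, 2 h reaction | measured by = 405 nm absorbance of p-nitroaniline, reads at 0 and 120 min | benchmarks = DMSO-only low control, 5 µM PC-3 D3A high control | repeats = singlicate, each compound tested once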
Lipid droplet – inhibitors of hepatocyte lipid droplet formation, primary screen, imaging, high-throughput imaging, BODIPY stain | actives 0.4% (n = 240,000) | inhibition, % at 6.5 µM | AML12 mouse hepatocytes, oleate lipid droplets;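 active means lipid droplet intensity inhibited by at least 50%, with more than 500 cells counted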
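Material – AML12 mouse liver cells · Also added – oleate loading, 100 µM · Compound dosing – 6.5 µM single-point dosing · Times – overnight treatment with compound plus oleate · Measured by – fluorescence imaging, 20x objective, two fields per well · Read-out – percent inhibition of filter-corrected integrated lipid droplet intensity per well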
GRK2 inh – compounds blocking aptamer binding on GRK2 – biochemical, human GRK2, bead flow cytometry, HTS, primary screen; Beta-adrenergic receptor kinase 1 (Homo sapiens), P25098; FAM-aptamer displacement from GRK2; inhibition of aptamer binding, % at 10 µM; actives 0.59% (n = 330,000); AID 488847, 2010;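 active means inhibition of aptamer binding above 40%, roughly 3 SD of noise, on plates passing a quality check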;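 further: median bead fluorescence of bound FAM aptamer so fluorescent compounds give negative values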
GRK2 CP1 – GRK2 aptamer-displacing inhibitors, retest, confirmation, biochemical, cherry pick 1, bead flow cytometry; shares compounds with GRK2 inh; bead-bound GRK2, FAM-aptamer displacement; aptamer displacement, % at 10 µM; actives 4% (n = 2,000); AID 504451, 2011;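 active means aptamer displacement above 40%, near three times the noise of non-fluorescent compounds, on plates passing quality checks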;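 further: negative values mostly reflect intrinsic compound fluorescence rather than true enhancement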
FAM quench CP1 – aptamer fluorescence quenching in GRK2 counter-screen. shares compounds with GRK2 inh. fluorescence response (% of DMSO), % at 10 µM. 2,000 tested, under 10 active. Carboxyfluorescein RNA aptamer on beads, flow cytometry quenching; stronger effect = lower value;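 active means compounds that quench the bead-bound fluorescent RNA probe, cutting fluorescence to under half of the solvent control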;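 further: counterscreen run without GRK2 so only probe quenching by compound is measured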
GRK2 confirm 2 – GRK2 aptamer-displacing inhibitors, hit retest, confirmation, biochemical, cherry pick 2, bead flow cytometry. shares compounds with GRK2 inh. bead-bound GRK2, FAM-aptamer displacement. inhibition of aptamer binding, % at 10 µM. 360 tested, under 10 active. AID 504782, 2011;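 active means inhibition of aptamer binding above 40%, about triple the noise seen with nonglowing compounds, on plates passing quality control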;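 further: negative values mostly come from compounds that fluoresce themselves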
FAM quench SP – counter-screen for GRK2 binding hits: quenchers of fluorescent RNA aptamer | 360 tested, under 10 active | AID 588494 | fluorescence response vs DMSO, % at 10 µM | carboxyfluorescein RNA aptamer beads, flow cytometry quenching; stronger effect = lower value | shares compounds with GRK2 inh;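 active means response vs DMSO under 50%, meaning signal dropped by over half, treated as fluorescence quencher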;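 further: labelled aptamer on streptavidin beads without GRK2 as a quench counter-screen; 100% = bead fluorescence of DMSO wells and lower means quenching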
Numbers without * were called inactive; i = inactive; · = no result given.

SMILES	JMJD2C inh	proCasp7 act	VLA-4 inh	procasp3 activ	Lipid droplet	GRK2 inh	GRK2 CP1	FAM quench CP1	others
CC1CCC(C(C)C)C(OC(=O)COC(=O)c2ccc(=O)[nH]c2)C1 (stereo unspecified)	0	7	0	-4	·	0	·	·
COc1ccc(NS(=O)(=O)c2cccc(C(=O)NNC(=O)CN3C(=O)NC(C)(C)C3=O)c2)cc1	1	0	-2	10	·	0	·	·
CCOC(=O)CC1C(=O)NCCN1c1nc2ccc(C)cn2c(=O)c1/C=C1\SC(=S)N(CC(C)C)C1=O (stereo unspecified)	4	3	i	-4	41	1	·	·
COc1ccc(N2CCN(C(=O)c3cccc(S(=O)(=O)N4CCc5ccccc54)c3)CC2)cc1	9	6	6	9	·	5	·	·
CCc1ccc(CNc2ccc3c(c2)ncn3CC)cc1	16	-4	2	1	8	11	·	·
COC(=O)c1cc(Br)ccc1N(Cc1cc(OC)cc(OC)c1)S(C)(=O)=O	9	7	6	-5	·	1	·	·
COc1cccc(CC2(CO)CCCN(Cc3ccc4c(c3)OCCO4)C2)c1 (stereo unspecified)	14	8	-1	1	0	0	·	·
COc1ccccc1N1CCN(C(=O)CN(C2CCCCC2)S(C)(=O)=O)CC1	23	6	-2	3	-11	47*	1	98
Cc1ccc(-c2nnc(Nc3ccc(O)cc3)c3ccccc23)cc1S(=O)(=O)NCCO	6	·	0	·	8	3	·	·
COc1ccccc1-n1cc([C@@H]2C[C@H]3CN(c4ccccc4)C(=O)[C@]34CCCN24)cn1	-45	5	-33	-7	40	0	·	·
Cc1nc(Nc2ccccc2)sc1C(=O)c1ccc(F)cc1	-11	-11	9	-4	0	3	·	·
O=C(c1ccc(CSc2nc3ccncc3[nH]2)cc1)N1CCCCCC1	4	7	2	7	1	68*	0	94
Cc1cccc(-n2c(N)c(-c3nc4ccccc4n3C)c3nc4ccccc4nc32)c1	5	-21	-26	-43	34	97*	·	·	GRK2 confirm 2=-104;FAM quench SP=100
Cc1ccc2nc(-c3ccc(NS(=O)(=O)c4c(C)n(C)c(=O)n(C)c4=O)cc3)sc2c1	10	-20	16	-11	0	3	·	·
O=C(Cc1ccc(F)cc1)Nc1c(C(=O)N2CCN(c3ncccn3)CC2)oc2ccccc12	-33	3	-3	-6	-5	0	·	·
Cc1ccc(CN2CCN(Cc3cnc(N4CCOCC4)s3)CC2CCO)o1 (stereo unspecified)	14	0	-1	-1	-2	72*	2	95
Cn1c(SCc2ccccc2Cl)nc2c1c(=O)[nH]c(=O)n2C	-1	8	14	-2	-2	71*	-2	95
O=C(NCc1cccs1)c1cc(-c2ccc(O)cc2)on1	1	8	3	5	39	79*	-3	98
CC(=O)N1c2ccc(S(=O)(=O)N3CCC(C(=O)N4CCCC(C)C4)CC3)cc2CC1C (stereo unspecified)	2	3	-2	5	-5	0	·	·
CC1Sc2ccc(S(=O)(=O)CCC(=O)NC(C)c3ccccc3)cc2NC1=O (stereo unspecified)	0	-9	23	-2	-33	8	·	·	GRK2 confirm 2=26;FAM quench SP=97
COC(=O)C1CC(=O)N(c2ccc(C)cc2)C1 (stereo unspecified)	-4	11	-6	2	15	94*	1	98
Cc1ccc(NC(=O)CN(C)C(=O)c2cccc(S(=O)(=O)NCc3cccs3)c2)cc1	3	12	4	7	·	1	·	·
Cc1ccc(-c2csc3ncn(CC#N)c(=O)c23)cc1	6	1	7	4	0	0	·	·
Cc1ccc2cc(S(=O)(=O)NCCCN3CCOCC3)ccc2c1	0	-5	-2	-5	-15	2	·	·
O=C(c1ccc(CNS(=O)(=O)c2ccccc2)cc1)N1CCN(c2ccccn2)CC1	·	10	-2	2	4	5	·	·
SMILES	JMJD2C inh	proCasp7 act	VLA-4 inh	procasp3 activ	Lipid droplet	GRK2 inh	GRK2 CP1	FAM quench CP1	others
COc1ccc(C(=O)N/C(=C\c2ccccc2)C(=O)Nc2cccc(C(=O)O)c2)cc1	-13	14	-7	3	18	90*	1	105
Cc1ccc(C(C)(O)CS(=O)(=O)Cc2ccccc2Cl)cc1 (stereo unspecified)	-4	-7	8	-3	-6	4	·	·
CCCCn1c(N)c(N(CCOC)C(=O)CCS(=O)(=O)c2ccc(Cl)cc2)c(=O)[nH]c1=O	-7	0	1	-2	·	0	·	·
COc1ccc(S(=O)(=O)Nc2ccccc2C)cc1	1	0	-5	8	2	2	·	·
CC1CCCCN1C(=O)c1cc(S(=O)(=O)N2CCOCC2)ccc1Cl (stereo unspecified)	-10	-8	12	5	·	0	·	·
Cc1cc(NC(=O)c2ccc(NC(=O)C3CCCO3)cc2)ccc1Br (stereo unspecified)	13	8	22	0	8	1	·	·
Cn1c(=O)c2c(nc(SCC(=O)NCc3ccc4c(c3)OCO4)n2Cc2ccccc2)n(C)c1=O	12	6	-5	-6	5	53*	0	100
CNc1snc(C)c1C(=O)OCC(=O)c1ccc(Cl)cc1	2	-1	-7	0	·	51*	6	91
O=C(O)c1ccc(Nc2nc3ccccc3nc2NS(=O)(=O)c2cccs2)cc1	-17	5	0	-2	-4	94*	-7	96
CN(C)c1nc(C(F)(F)F)cc(=O)[nH]1	-17	2	5	-7	1	0	·	·
